Calls of active or inactive are those of the source. The rule behind the calls is not given here.
Key:
MOLM-14 [1] = test: Antiproliferative activity against human MOLM-14 cells assessed as inhibition of cell growth incubated for 72 hrs by resazurin dye based assay; assay type: functional; settings: MOLM-14, 72 h
Method in brief: (§1)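 Logarithmic-phase cells were seeded at 5000 per well and treated 24 h later, in triplicate, with various concentrations for 72 h. MOLM14 lines were grown in RPMI with 10 % FBS, and other lines per provider instructions, all at 37 °C and 5 % CO2. Resazurin was then added for 4–6 h and fluorescence read. GI50 was taken from percent growth versus DMSO control, fitted with a variable-slope normalized-response model; at least three runs.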

MOLM-14 [2] = test: Inhibition of ERK phosphorylation in human MOLM-14 cells at 1 times IC50 incubated for 2 hrs by Western blot analysis; assay type: cell-based
[3] = target: High affinity nerve growth factor receptor (Homo sapiens) (UniProt P04629); test: Inhibition of TRKA (unknown origin) at 4.5 nM incubated for 1 hr by KINOMEscan analysis relative to control
Sequence of High affinity nerve growth factor receptor (Homo sapiens) (P04629 33-796 limits assumed): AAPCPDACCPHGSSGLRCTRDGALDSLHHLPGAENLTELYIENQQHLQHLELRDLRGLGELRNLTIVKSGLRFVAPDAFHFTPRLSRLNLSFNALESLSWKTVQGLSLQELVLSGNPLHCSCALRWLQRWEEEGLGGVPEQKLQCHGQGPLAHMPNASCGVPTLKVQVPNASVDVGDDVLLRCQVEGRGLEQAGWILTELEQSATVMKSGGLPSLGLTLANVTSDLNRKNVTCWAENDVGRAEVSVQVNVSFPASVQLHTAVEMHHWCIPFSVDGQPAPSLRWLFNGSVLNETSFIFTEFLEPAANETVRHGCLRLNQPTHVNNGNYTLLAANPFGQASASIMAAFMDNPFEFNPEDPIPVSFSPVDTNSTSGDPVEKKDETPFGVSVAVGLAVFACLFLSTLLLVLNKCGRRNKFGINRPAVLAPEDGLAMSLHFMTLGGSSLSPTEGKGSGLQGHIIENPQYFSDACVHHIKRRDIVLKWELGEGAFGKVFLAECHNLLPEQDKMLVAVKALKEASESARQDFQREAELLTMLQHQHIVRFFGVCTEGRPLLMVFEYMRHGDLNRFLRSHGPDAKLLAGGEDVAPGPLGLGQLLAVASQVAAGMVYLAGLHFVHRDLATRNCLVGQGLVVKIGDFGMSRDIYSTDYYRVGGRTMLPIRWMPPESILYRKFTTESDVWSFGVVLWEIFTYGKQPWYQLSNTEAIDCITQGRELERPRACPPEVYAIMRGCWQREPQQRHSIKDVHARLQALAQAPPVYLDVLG
Method in brief: (§2)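 Competition binding panel: DNA-tagged kinases combined with beads carrying immobilized biotinylated ligand and test compound in binding buffer (20 % SeaBlock, 0.17x PBS, 0.05 % Tween 20, 6 mM DTT). Compound diluted from 100x DMSO stocks. Incubated 1 h at room temperature with shaking, then washed. Bound kinase eluted with non-biotinylated ligand for 30 min. Kinase in eluate quantified by qPCR.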

MOLM-14 [4] = test: Inhibition of ERK phosphorylation in human MOLM-14 cells harboring FLT3 D835Y mutant at 10 times IC50 incubated for 2 hrs by Western blot analysis relative to control; assay type: cell-based
K562 = test: Antiproliferative activity against human K562 cells assessed as inhibition of cell growth incubated for 72 hrs by resazurin dye based assay; assay type: functional; settings: K562, 72 h; method in brief: as §1
MOLM-14 [5] = test: Inhibition of ERK phosphorylation in human MOLM-14 cells harboring FLT3 D835Y mutant at 1 times IC50 incubated for 2 hrs by Western blot analysis; assay type: cell-based
[6] = target: Receptor-type tyrosine-protein kinase FLT3 (Homo sapiens) (UniProt P36888); settings: dose 4.5 nM, time 1.0 hrs
[7] = target: T1, Receptor-type tyrosine-protein kinase FLT3 (Homo sapiens, UniProt P36888); test: Inhibition of FLT3 (unknown origin) by bioluminescent ADP-Glo assay
T1 sequence (P36888 whole entry): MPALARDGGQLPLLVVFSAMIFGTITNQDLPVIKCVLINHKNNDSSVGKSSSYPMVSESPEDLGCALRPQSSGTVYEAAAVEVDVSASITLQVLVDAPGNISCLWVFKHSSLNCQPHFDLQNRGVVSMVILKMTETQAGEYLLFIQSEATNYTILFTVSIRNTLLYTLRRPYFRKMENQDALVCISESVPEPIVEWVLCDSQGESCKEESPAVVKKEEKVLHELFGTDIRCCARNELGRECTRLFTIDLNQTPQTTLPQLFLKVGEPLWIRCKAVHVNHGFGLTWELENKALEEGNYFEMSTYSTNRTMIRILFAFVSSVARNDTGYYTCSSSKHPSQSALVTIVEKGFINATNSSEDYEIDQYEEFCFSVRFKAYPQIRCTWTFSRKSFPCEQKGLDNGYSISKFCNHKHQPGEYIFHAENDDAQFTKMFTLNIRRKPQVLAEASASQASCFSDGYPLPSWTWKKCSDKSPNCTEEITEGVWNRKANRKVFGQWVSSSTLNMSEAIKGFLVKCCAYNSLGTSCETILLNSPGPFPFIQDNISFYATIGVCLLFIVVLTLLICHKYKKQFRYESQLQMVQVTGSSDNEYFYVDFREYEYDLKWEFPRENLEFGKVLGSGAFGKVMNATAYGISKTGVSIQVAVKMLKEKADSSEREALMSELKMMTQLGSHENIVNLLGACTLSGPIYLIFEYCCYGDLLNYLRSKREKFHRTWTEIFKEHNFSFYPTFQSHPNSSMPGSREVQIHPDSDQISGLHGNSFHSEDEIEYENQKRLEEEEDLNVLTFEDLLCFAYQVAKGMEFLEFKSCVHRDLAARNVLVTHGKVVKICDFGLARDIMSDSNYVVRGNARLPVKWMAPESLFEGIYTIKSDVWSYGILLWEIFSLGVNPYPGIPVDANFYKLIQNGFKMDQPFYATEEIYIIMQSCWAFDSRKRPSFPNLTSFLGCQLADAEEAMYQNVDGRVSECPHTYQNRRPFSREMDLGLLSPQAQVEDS

[8] = target: Mast/stem cell growth factor receptor Kit (Homo sapiens, UniProt P10721); test: Binding affinity to KIT (unknown origin) at 4.5 nM incubated for 1 hr by KINOMEscan analysis; settings: 0.0045 µM; method in brief: as §2
Sequence of Mast/stem cell growth factor receptor Kit (P10721 whole entry): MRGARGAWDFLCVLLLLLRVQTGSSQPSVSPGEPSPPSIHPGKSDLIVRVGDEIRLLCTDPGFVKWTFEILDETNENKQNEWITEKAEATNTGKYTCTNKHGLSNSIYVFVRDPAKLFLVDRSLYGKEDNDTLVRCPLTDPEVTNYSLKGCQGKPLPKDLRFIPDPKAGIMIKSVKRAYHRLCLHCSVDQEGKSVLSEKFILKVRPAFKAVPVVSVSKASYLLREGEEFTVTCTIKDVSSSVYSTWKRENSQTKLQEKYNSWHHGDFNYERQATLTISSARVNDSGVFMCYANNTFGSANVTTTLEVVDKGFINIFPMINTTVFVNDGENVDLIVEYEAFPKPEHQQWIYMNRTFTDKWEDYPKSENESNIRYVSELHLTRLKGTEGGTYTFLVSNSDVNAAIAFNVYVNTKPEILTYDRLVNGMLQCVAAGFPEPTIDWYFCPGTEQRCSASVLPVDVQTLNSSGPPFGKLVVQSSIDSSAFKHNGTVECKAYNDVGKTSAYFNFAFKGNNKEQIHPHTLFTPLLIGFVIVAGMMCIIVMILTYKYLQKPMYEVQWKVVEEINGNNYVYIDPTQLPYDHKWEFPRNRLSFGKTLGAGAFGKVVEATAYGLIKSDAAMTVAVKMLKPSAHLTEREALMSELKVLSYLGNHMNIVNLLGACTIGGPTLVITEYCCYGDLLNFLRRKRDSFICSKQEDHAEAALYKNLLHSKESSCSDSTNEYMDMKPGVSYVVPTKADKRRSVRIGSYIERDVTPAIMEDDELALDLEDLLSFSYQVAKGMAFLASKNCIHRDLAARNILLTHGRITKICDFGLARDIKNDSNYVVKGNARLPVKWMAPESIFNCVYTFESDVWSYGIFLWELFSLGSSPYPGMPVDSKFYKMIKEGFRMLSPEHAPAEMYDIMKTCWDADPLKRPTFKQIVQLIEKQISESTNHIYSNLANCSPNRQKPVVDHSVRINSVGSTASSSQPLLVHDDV

MOLM-14 [9] = test: Inhibition of ERK phosphorylation in human MOLM-14 cells at 10 times IC50 incubated for 2 hrs by Western blot analysis relative to control; assay type: cell-based
MOLM-14 [10] = assay type: functional, cell-based; settings: Homo sapiens, MOLM-14, 72 h
MOLM-14 [11] = assay type: cell-based; settings: Homo sapiens, time 2.0 hrs
MOLM-14 [12] = test: Antiproliferative activity against human MOLM-14 cells harboring FLT3-D835Y mutant assessed as inhibition of cell growth incubated for 72 hrs by resazurin dye based assay; assay type: functional; settings: MOLM-14, 72 h; method in brief: as §1
MDA-MB-231 = test: Antiproliferative activity against human MDA-MB-231 cells lacking FLT3 activating mutations assessed as inhibition of cell growth incubated for 72 hrs by resazurin dye based assay; assay type: functional; settings: MDA-MB-231, 72 h; method in brief: as §1
[13] = Cytotoxicity against HEK293 cells lacking FLT3 activating mutations assessed as inhibition of cell growth incubated for 72 hrs by resazurin dye based assay; assay type: toxicity; settings: human; method in brief: as §1

Structure (SMILES) | IC50 (MOLM-14 [1]) [µM] | inhibition (MOLM-14 [2]) | inhibition [3] [%] | inhibition (MOLM-14 [4]) [%] | IC50 (K562) [µM] | inhibition (MOLM-14 [5]) | inhibition [6] [%] | IC50 [7] [µM] | inhibition (INH) [8] | inhibition (MOLM-14 [9]) [%] | IC50 (MOLM-14 [10]) [µM] | inhibition (MOLM-14 [11]) | IC50 (MOLM-14 [12]) [µM] | IC50 (MDA-MB-231) [µM] | IC50 at 72 h [13] [µM]
Cn1cc(-c2ccn3c(-c4cccc(Nc5ccc(S(C)(=O)=O)cc5)n4)cnc3c2)cn1 | 0.00455 | Active | > 65 | 100 | > 1 | Active | > 65 | 0.00794 | Not Active | 100 | 0.00834 | Active | 0.00316 | > 1 | > 1
Cn1cc(-c2ccn3c(-c4cccc(Nc5cccc(C(C)(C)C)c5)n4)cnc3c2)cn1 | 0.154 | – | – | – | > 1 | – | – | 0.288 | – | – | 0.412 | – | 0.265 | > 1 | 0.993

Reference: ChEMBL document CHEMBL5528013 (Eur J Med Chem, 2024)
